High-throughput results as filed in PubChem.
OX1R antag-1: OX1R (HCRTR1) antagonists, primary screen, fluorescence, CHO/OX1R cells, Fluo-8 calcium, orexin A. Orexin/Hypocretin receptor type 1 (Homo sapiens), O43613. Fluo-8 calcium fluorescence. inhibition, % at 5 µM. 330,000 tested, 0.43% active. AID 434989, 2010;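 active = inhibition above its plate's threshold, mean inhibition of all tested compounds on the plate plus 3 SD, cut at about 37% in these data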;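 also: 0% = orexin A challenge wells and 100% = SB-334867-A antagonist wells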
CHO parental Ca: ATP-evoked calcium signal inhibitors, parental CHO, primary screen, counter-screen for OX1R antagonist project, cell-based, fluorescence, Fluo-8 calcium dye | parental CHO-K1, ATP-induced calcium, Fluo-8 fluorescence | inhibition, % at 5.6 µM | 330,000 tested, 0.63% active | AID 463079, 2010;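 active = inhibition above that plate's mean sample inhibition plus 3 SD, cut at about 26% in these data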;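 also: 0% = ATP-challenged DMSO wells and 100% = DMSO wells without ATP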
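Assay system – parental CHO cells · Reagent – ATP stimulus · Detection – intracellular calcium via Fluo-8 no-wash fluorescent dye · Evaluation – percent inhibition of ATP-evoked calcium rise, normalized to controls · Controls – ATP wells versus no-ATP DMSO wells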
TAAR1 antag: human TAAR1 antagonists, primary screen, Fluo-8 calcium fluorescence, CHO RD-HGA16 cells | Trace amine-associated receptor 1 (Homo sapiens), Q96RJ0 | 360,000 tested, 1.5% active | inhibition, % at 3 µM | antagonist | AID 624466, 2012;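 active = inhibition above a per-plate cutoff, the mean inhibition of test compounds on that plate plus 3 SD, cut at about 49% in these data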;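 also: 0% = DMSO plus EC80 beta-PEA response and 100% = DMSO alone without agonist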
Target sequence (Q96RJ0 whole entry, looked up): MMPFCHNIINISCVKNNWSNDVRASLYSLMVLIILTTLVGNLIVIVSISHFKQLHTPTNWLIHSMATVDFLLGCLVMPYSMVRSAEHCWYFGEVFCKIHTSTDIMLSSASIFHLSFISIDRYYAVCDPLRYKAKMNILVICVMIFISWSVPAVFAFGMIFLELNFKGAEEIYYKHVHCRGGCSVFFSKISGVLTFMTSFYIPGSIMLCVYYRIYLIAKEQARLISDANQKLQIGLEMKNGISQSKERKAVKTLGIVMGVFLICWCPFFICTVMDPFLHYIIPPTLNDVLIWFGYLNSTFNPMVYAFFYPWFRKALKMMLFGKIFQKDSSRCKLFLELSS
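Assay system: CHO-derived RD-HGA16 cells stably expressing human TAAR1 plus Gα16. Timing: 140 s kinetic read after compound, 140 s after agonist. Technique: kinetic Fluo-8 calcium fluorescence measurement. Measure: % inhibition of agonist calcium response.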
GPR7 antagonist: GPR7 receptor antagonists, primary screen, cell-based, fluorescence, single concentration; Neuropeptides B/W receptor type 1 (Homo sapiens), P48145; GPR7-expressing cells, fluorescence antagonist assay; inhibition, % at 4.4 µM; 290,000 tested, 1.1% active; in the data active = inhibition above about 16%, passing the limit was not always enough;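 also: cells stimulated with the agonist NPW; 0% = agonist with vehicle and 100% = vehicle without agonist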
Target sequence (P48145 whole entry, looked up): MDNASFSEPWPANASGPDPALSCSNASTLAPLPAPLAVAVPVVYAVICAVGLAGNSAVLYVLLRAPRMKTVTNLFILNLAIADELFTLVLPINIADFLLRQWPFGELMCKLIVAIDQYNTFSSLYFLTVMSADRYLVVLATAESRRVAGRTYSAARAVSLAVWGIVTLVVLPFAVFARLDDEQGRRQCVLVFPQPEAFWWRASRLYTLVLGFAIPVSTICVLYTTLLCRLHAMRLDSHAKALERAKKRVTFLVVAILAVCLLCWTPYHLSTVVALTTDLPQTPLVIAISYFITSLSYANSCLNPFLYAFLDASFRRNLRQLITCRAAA
TAAR1 ag: human TAAR1 agonists, primary screen, Fluo-8 calcium fluorescence, CHO RD-HGA16 cells; activation, % at 3 µM; 360,000 tested, 0.99% active; vehicle wells 0%, saturating PEA agonist 100%; Trace amine-associated receptor 1 (Homo sapiens), Q96RJ0; AID 624467, 2012;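 active = activation above the mean activation of all test compounds in the run plus 3 SD, cut at about 38% in these data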
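Signal – calcium-sensitive Fluo-8 signal, excitation 470-495, emission 515-575 nm · System – RD-HGA16 (CHO) cells co-expressing Gα16 and hTAAR1 · Incubation – 17-24 h seeding, 75 min 37 °C dye, 30 min RT · Compound dosing – 3 µM single concentration · Repeats – no replicates (n 1)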
OX1R antag-2: antagonists of human orexin 1 receptor (OX1R). Orexin/Hypocretin receptor type 1 (Homo sapiens), O43613. OX1R-expressing cells, FRET antagonist read-out. inhibition, % at 6.6 µM. 330,000 tested, 1.8% active. AID 485270, 2010; in the data active = inhibition mostly above about 38%, no sharp cut-off; inactive = mostly below about 40%;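 also: 0% = agonist challenge alone and 100% = reference antagonist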
The depositor's hits bear a star; ! = a repeat was not active. A selection: hits, their analogues and other compounds. The true share with any hit is near 4.6%.

CCc1c(C)nc(SCC(=O)c2cccs2)c(C#N)c1C was read as OX1R antag-1 -4.0, CHO parental Ca -5.9, TAAR1 antag 8.9, GPR7 antagonist 8.1, TAAR1 ag 12.1 and OX1R antag-2 63.7*.
COc1ccc(C(=O)NCCS(=O)(=O)NCc2ccccc2)cc1 was read as OX1R antag-1 -27.5, CHO parental Ca -6.2, TAAR1 antag -3.1, TAAR1 ag 1.3 and OX1R antag-2 -1.9.
Cc1ccc(C)c(S(=O)(=O)N2CCCOC2CNC(=O)C(=O)NCCc2ccco2)c1 (stereo unspecified) was read as OX1R antag-1 7.6, CHO parental Ca -24.4, TAAR1 antag -3.6, GPR7 antagonist -0.4, TAAR1 ag 2.2 and OX1R antag-2 62.7*.
COCCN(CCOC)C(=O)[C@@H](Cc1ccccc1)NC(=O)[C@H]1O[C@@H](n2ccc(N)nc2=O)[C@H](O)[C@@H]1O was read as TAAR1 antag -16.4 and TAAR1 ag 0.3.
Screening N#CC(C#N)=C1C=CC=CN1/C(=C\c1ccco1)C(=O)c1ccc(Cl)cc1 returned OX1R antag-1 62.5*, CHO parental Ca 89.7*, TAAR1 antag 26.5, GPR7 antagonist 9.8, TAAR1 ag 7.5 and OX1R antag-2 88.1*.
Screening Cc1ccc(C)c(S(=O)(=O)N2CCCCC2CCNC(=O)C(=O)NC2CC2)c1 (stereo unspecified) returned OX1R antag-1 -5.0, CHO parental Ca -17.8, TAAR1 antag -38.2, TAAR1 ag -0.3 and OX1R antag-2 34.9*.
N#C/C(=N\Nc1cccc(C(F)(F)F)c1)C(=O)c1ccsc1 was read as OX1R antag-1 35.9, CHO parental Ca 1.3, TAAR1 antag -25.4, GPR7 antagonist 14.8, TAAR1 ag 1.9 and OX1R antag-2 54.8*.
For Clc1ccc(C2=CC(c3ccco3)n3ncnc3N2)cc1 (stereo unspecified) the results were OX1R antag-1 -8.1, CHO parental Ca -3.2, TAAR1 antag 24.2, GPR7 antagonist 22.2, TAAR1 ag 107.1* and OX1R antag-2 31.8.
`CCC(/C=C1\Oc2ccc(OC)cc2N1C)=C\c1sc2ccccc2[n+]1CCCS(=O)(=O)[O-]` gave TAAR1 antag -4.3 and TAAR1 ag 4.3.
`CN(C)c1ncnc2c1ncn2[C@H]1CN(Cc2ccco2)C[C@@H](CO)O1` gave TAAR1 antag 6.8 and TAAR1 ag -0.2.
For CSc1ccccc1OCc1cc(C(=O)N2CCSCC2)no1 the results were OX1R antag-1 2.1, CHO parental Ca -7.3, TAAR1 antag -13.1, GPR7 antagonist -0.8, TAAR1 ag -0.3 and OX1R antag-2 15.8.
COc1ccc(/C=C/C(=O)c2cc(F)ccc2OC(=O)c2ccc(OC)c(OC)c2)cc1OC was read as OX1R antag-1 -13.8, CHO parental Ca 11.5, TAAR1 antag 29.2, GPR7 antagonist 8.1, TAAR1 ag 8.0 and OX1R antag-2 24.5.
Screening CN(Cc1nc2ccccc2c(=O)[nH]1)C(=O)c1ccccc1OCc1ccc(Cl)cc1 returned OX1R antag-1 26.6, CHO parental Ca -24.6, TAAR1 antag 21.1, TAAR1 ag 7.0 and OX1R antag-2 55.6*.
N#Cc1ccccc1OCC(=O)Nc1ccc2c(c1)OCO2 was read as TAAR1 antag -1.3 and TAAR1 ag 0.5.
`CC(=O)Nc1cccc(Nc2cnccn2)c1` gave TAAR1 antag 4.2 and TAAR1 ag 0.7.
For Cn1c2ccccc2c(=O)c2cc(C#CC3=CCCCC3)ccc21 the results were OX1R antag-1 0.4, CHO parental Ca -29.4, TAAR1 antag 21.2, TAAR1 ag 3.1 and OX1R antag-2 36.8*.
For O=[n+]1c2c(n([O-])c3cc(F)c(N4CCCC4)cc31)CCC2 the results were OX1R antag-1 7.5, CHO parental Ca 2.7, TAAR1 antag 4.1, GPR7 antagonist 6.1, TAAR1 ag 16.2 and OX1R antag-2 67.6*.
Screening Cc1ccc2nc(N/N=C/c3ccccc3F)nc(-c3ccccc3)c2c1 returned OX1R antag-1 -22.3, CHO parental Ca -22.3, TAAR1 antag 13.1, GPR7 antagonist -4.5, TAAR1 ag 2.9 and OX1R antag-2 50.8*.
`Cc1ccnc(SCCn2c(N3CCN(c4ccccc4)CC3)nc3c2c(=O)[nH]c(=O)n3C)n1` gave OX1R antag-1 -24.1, CHO parental Ca -13.9, TAAR1 antag 51.4*, GPR7 antagonist 9.5, TAAR1 ag 11.8 and OX1R antag-2 20.7.
Screening O=C(Nc1ccc(Cl)c(C(F)(F)F)c1)[C@@H]1CC=C[C@@H]2CCN(C3CC3)C(=O)[C@@H]21 returned OX1R antag-1 -10.1, CHO parental Ca -26.9, TAAR1 antag -2.0, TAAR1 ag 10.1 and OX1R antag-2 62.2*.
`COc1ccc(S(=O)(=O)N(C)[C@H]2C[C@H]3c4cc(Oc5ccccc5C)ccc4CCN3C(=O)[C@H]2[C@H](C)O)cc1` gave TAAR1 antag 0.5 and TAAR1 ag 1.2.
`O=C(C(=O)N1CCC(CNS(=O)(=O)c2cc(C(F)(F)F)cc(C(F)(F)F)c2)CC1)c1cccs1` gave TAAR1 antag -10.6 and TAAR1 ag -1.8.
O=C(CN1C(=O)c2ccccc2C1=O)N1CCN(S(=O)(=O)c2ccccc2)CC1 was read as OX1R antag-1 -1.1, CHO parental Ca -12.5, TAAR1 antag -8.7, GPR7 antagonist -9.6, TAAR1 ag 2.6 and OX1R antag-2 10.1.
COC(=O)c1cn(NC(=O)Cc2ccc(OC)c(OC)c2)c(=O)c2ccccc12 was read as OX1R antag-1 -8.1, CHO parental Ca -13.3, TAAR1 antag -3.7, GPR7 antagonist -2.3, TAAR1 ag 2.2 and OX1R antag-2 47.8*.
Screening COC(=O)Cc1nnn2c1CC(OC)c1cc(Br)ccc1-2 (stereo unspecified) returned TAAR1 antag -5.5 and TAAR1 ag 0.8.
Screening Cc1cc(C)n2nc(N)c(N=Nc3cccc(Cl)c3)c2n1 returned OX1R antag-1 -16.6, CHO parental Ca -2.6, TAAR1 antag 4.8, GPR7 antagonist -4.4, TAAR1 ag 4.9 and OX1R antag-2 50.7*.
C[n+]1ccc(/C=N/Nc2nc(Cl)c(C#N)c(Cl)c2Cl)cc1 was read as OX1R antag-1 0.4, CHO parental Ca -7.1, TAAR1 antag 3.7, GPR7 antagonist 5.8, TAAR1 ag 3.8 and OX1R antag-2 54.2*.
Cc1ccc2nc(NC(=O)c3ccc(Cl)s3)sc2c1 was read as OX1R antag-1 -6.3, CHO parental Ca -9.7, TAAR1 antag -20.6, GPR7 antagonist -9.0, TAAR1 ag -0.3 and OX1R antag-2 13.9.
